19 molecules from ChEMBL document CHEMBL1138735, “Identification of 1,5-naphthyridine derivatives as a novel series of potent and selective TGF-beta type I receptor inhibitors” (J Med Chem, 2004) can be followed below.

pIC50: −log10 of the molar value.

The pIC50 is −log10 of the IC50, conventionally taken in molar units. One may read the IC50 as the point on the concentration scale where inhibition reaches its midpoint.

Experiment [1] has as its target T1, TGF-beta receptor type-1 (Homo sapiens, UniProt P36897).
T1 sequence (P36897 whole entry): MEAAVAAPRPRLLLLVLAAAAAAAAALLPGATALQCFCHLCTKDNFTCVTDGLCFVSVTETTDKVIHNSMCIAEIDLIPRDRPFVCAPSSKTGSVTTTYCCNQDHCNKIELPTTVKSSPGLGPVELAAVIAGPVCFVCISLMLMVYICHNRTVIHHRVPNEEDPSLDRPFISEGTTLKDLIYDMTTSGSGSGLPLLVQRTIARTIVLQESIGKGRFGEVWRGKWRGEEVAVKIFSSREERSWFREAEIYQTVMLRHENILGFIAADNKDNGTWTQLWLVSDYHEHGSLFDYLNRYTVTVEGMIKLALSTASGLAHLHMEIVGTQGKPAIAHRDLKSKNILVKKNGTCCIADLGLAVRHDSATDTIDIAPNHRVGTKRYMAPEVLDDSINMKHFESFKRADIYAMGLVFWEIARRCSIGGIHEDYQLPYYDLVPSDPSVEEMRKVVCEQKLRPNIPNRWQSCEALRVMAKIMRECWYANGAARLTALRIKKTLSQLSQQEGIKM
Put plainly: Binding affinity to Activin A receptor type II-like kinase (ALK5) in fluorescence polarization binding assay; Range is (3.221-19.588). The procedure, abridged: (§1)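 Purified recombinant GST-ALK5 (residues 198–503), final 10 nM by active-site titration, in 62.5 mM HEPES pH 7.5, 1 mM DTT, 12.5 mM MgCl2, 1.25 mM CHAPS with 1 nM rhodamine green-labelled ATP-competitive ligand. Test compound added over a concentration range; plates read immediately for fluorescence polarization (ex 485/em 530 nm). Binding pIC50 from concentration–response curves; means of two or more experiments, mean pIC50 converted to IC50, with 95% confidence limits.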
In general terms: Polarisation of emitted light reports the rotation of a fluorescent probe.

Experiment [2] has as its target T1, TGF-beta receptor type-1. Put plainly: Stimulation of Transforming growth factor beta receptor I kinase in HepG2 cells. It is filed as functional, cell-based.
The target in experiment [3] is T1, TGF-beta receptor type-1. Put plainly: Binding affinity to Activin A receptor type II-like kinase (ALK5) in fluorescence polarization binding assay; Range is (0.021-0.042). The method in brief: (§2)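 Purified recombinant GST-ALK5 (residues 198–503), final 10 nM by active-site titration, in 62.5 mM HEPES pH 7.5, 1 mM DTT, 12.5 mM MgCl2, 1.25 mM CHAPS with 1 nM rhodamine green-labelled ATP-competitive ligand. Test compound added over a concentration series, plate read immediately by fluorescence polarization (ex 485/em 530 nm). Binding pIC50 from concentration–response curves; mean of two or more experiments, 95% confidence limits converted to IC50.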

Experiment [4] has as its target T1, TGF-beta receptor type-1. Put plainly: Binding affinity to Activin A receptor type II-like kinase (ALK5) in fluorescence polarization binding assay; Range is (0.289-3.621). The procedure, abridged:
as §1

In experiment [5] the target is T1, TGF-beta receptor type-1. Put plainly: Inhibition of recombinant Activin A receptor type II-like kinase (ALK5) expressed in baculovirus/Sf9 cells. In kind it is cell-based.
For experiment [6], the target named is T1, TGF-beta receptor type-1. Put plainly: Binding affinity to Activin A receptor type II-like kinase (ALK5) in fluorescence polarization binding assay; Range is (0.029-0.032).
The target of experiment [7] is T2, MAP kinase p38 (Homo sapiens, UniProt O15264+Q15759+Q16539+P53778). Put plainly: Displacement of ATP from p38 MAP kinase by fluorescence polarization assay. It is filed as protein assay. The procedure, abridged:
(§3)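 p38 MAP kinase binding measured by fluorescence polarization: displacement of a fluorescently labelled ATP-competitive inhibitor by a compound concentration series gives a binding IC50. Runs were duplicated or repeated as three separate experiments; 95% confidence limits on pIC50 were converted to IC50 limits.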

For experiment [8], the target named is T1, TGF-beta receptor type-1. Put plainly: Binding affinity to Activin A receptor type II-like kinase (ALK5) in fluorescence polarization binding assay; Range is (0.356-4.455). The procedure, abridged:
as §2

Experiment [9] concerns the target T1, TGF-beta receptor type-1. Put plainly: Binding affinity for Activin A receptor type II-like kinase (ALK5) in fluorescence polarization binding assay. The method in brief: as §1
The target of experiment [10] is T1, TGF-beta receptor type-1. Put plainly: Binding affinity to Activin A receptor type II-like kinase (ALK5) in fluorescence polarization binding assay; Range is (1.375-9.154). The procedure, abridged:
as §2

The target of experiment [11] is T1, TGF-beta receptor type-1. Put plainly: Binding affinity to Activin A receptor type II-like kinase (ALK5) in fluorescence polarization binding assay; Range is (2.423-6.540). The method in brief:
as §1

For experiment [12], the target named is T1, TGF-beta receptor type-1. Put plainly: Binding affinity to Activin A receptor type II-like kinase (ALK5) in fluorescence polarization binding assay; Range is (0.783-1.764). The procedure, abridged:
as §2

The target in experiment [13] is T1, TGF-beta receptor type-1. Put plainly: Binding affinity to Activin A receptor type II-like kinase (ALK5) in fluorescence polarization binding assay; Range is (5.326-22.574). The procedure, abridged: as §2
Experiment [14] deals with T1, TGF-beta receptor type-1.
In experiment [15] the target is T1, TGF-beta receptor type-1. Put plainly: Binding affinity to Activin A receptor type II-like kinase (ALK5) in fluorescence polarization binding assay; Range is (0.864-3.661). The method in brief: as §1
Experiment [16] addresses T1, TGF-beta receptor type-1. Put plainly: Binding affinity to Activin A receptor type II-like kinase (ALK5) in fluorescence polarization binding assay; Range is (0.038-0.042). The method in brief:
as §2

Experiment [17] addresses T2, MAP kinase p38. Put plainly: Displacement of ATP from Mitogen-activated protein kinase p38 in fluorescence polarization assay; Range is (0.242-0.545). The method in brief: as §3
In experiment [18] the target is T1, TGF-beta receptor type-1. The source holds these as a separate data set.
The target in experiment [19] is T1, TGF-beta receptor type-1. This is another data set of the same source.
Experiment [20] concerns the target T2, MAP kinase p38. Put plainly: Displacement of ATP from Mitogen-activated protein kinase p38 in fluorescence polarization assay; Range is (0.208-1.155). The method in brief: as §3
Experiment [21] concerns the target Mitogen-activated protein kinase kinase kinase 11 (Homo sapiens, UniProt Q16584). Put plainly: Inhibition of MLK3 kinase binding in fluorescence polarization assay.
In experiment [22] the target is Ribosomal protein S6 kinase alpha-5 (Homo sapiens, UniProt O75582). Put plainly: Inhibition of MSK-1 kinase binding in fluorescence polarization assay.
Ribosomal protein S6 kinase alpha-5, sequence (O75582 whole entry): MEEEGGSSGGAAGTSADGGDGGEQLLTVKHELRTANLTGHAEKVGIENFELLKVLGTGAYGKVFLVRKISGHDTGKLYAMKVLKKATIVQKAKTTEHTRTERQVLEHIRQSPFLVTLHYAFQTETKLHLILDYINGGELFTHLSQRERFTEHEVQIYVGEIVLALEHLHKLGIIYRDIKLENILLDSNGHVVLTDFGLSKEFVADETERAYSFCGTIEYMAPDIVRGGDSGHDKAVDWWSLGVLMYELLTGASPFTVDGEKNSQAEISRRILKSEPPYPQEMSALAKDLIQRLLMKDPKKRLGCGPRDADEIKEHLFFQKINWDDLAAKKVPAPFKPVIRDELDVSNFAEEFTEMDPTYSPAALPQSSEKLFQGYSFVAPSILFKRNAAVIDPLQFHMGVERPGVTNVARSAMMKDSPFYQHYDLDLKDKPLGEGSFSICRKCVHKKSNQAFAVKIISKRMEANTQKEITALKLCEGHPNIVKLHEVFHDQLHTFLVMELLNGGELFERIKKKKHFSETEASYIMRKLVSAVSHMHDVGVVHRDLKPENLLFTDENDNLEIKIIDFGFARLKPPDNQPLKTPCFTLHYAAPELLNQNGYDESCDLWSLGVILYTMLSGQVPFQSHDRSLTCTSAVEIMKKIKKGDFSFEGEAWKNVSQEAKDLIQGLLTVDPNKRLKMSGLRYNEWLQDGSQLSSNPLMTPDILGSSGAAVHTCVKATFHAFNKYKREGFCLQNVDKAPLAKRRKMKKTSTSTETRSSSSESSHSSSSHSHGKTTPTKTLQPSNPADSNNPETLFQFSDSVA
For experiment [23], the target named is Mitogen-activated protein kinase 8 (Homo sapiens, UniProt P45983). Put plainly: Inhibition of c-Jun N-terminal kinase 1-alpha 1 binding in fluorescence polarization assay.
Mitogen-activated protein kinase 8, sequence (P45983 whole entry): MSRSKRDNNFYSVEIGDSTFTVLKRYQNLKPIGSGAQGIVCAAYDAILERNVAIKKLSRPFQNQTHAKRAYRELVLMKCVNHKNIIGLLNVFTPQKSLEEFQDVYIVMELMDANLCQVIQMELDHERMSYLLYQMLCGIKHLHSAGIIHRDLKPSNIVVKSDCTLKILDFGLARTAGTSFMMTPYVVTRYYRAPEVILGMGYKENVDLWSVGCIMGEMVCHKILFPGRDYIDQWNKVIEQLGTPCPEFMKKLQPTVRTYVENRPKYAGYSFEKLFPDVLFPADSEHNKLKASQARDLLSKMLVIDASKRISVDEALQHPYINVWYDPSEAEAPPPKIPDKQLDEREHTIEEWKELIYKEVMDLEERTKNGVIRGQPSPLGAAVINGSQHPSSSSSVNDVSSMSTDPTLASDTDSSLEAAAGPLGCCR
The target in experiment [24] is Mitogen-activated protein kinase 10 (Homo sapiens, UniProt P53779). Put plainly: Inhibition of c-Jun N-terminal kinase 3-alpha binding in HTRF assay. For orientation: TR-FRET usually uses a lanthanide donor and a delayed reading to cut background.
Mitogen-activated protein kinase 10, sequence (P53779 whole entry): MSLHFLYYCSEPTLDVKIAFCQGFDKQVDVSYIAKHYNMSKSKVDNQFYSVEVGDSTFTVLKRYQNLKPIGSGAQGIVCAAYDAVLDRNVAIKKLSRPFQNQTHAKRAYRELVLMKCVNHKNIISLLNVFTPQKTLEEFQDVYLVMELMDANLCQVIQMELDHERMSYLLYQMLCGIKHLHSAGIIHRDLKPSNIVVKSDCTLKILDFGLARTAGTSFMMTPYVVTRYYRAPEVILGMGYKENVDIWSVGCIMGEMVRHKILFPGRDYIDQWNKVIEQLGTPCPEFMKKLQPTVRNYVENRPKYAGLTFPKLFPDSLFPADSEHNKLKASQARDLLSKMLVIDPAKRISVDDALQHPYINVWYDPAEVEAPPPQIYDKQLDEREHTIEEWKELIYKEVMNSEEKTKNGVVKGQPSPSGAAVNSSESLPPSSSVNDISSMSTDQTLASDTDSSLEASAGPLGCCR
Experiment [25] addresses Proto-oncogene tyrosine-protein kinase LCK (Mus musculus, UniProt P06240). Put plainly: Inhibition of p56 Lck tyrosine kinase binding in HTRF assay.
Experiment [26] concerns the target Serine/threonine-protein kinase B-raf (Homo sapiens, UniProt P15056). Put plainly: Inhibition of Protein kinase Raf-B binding in fluorescence polarization assay.
Experiment [27] addresses T3, Tyrosine-protein kinase ITK/TSK (Homo sapiens, UniProt Q08881).
T3 sequence (Q08881 whole entry): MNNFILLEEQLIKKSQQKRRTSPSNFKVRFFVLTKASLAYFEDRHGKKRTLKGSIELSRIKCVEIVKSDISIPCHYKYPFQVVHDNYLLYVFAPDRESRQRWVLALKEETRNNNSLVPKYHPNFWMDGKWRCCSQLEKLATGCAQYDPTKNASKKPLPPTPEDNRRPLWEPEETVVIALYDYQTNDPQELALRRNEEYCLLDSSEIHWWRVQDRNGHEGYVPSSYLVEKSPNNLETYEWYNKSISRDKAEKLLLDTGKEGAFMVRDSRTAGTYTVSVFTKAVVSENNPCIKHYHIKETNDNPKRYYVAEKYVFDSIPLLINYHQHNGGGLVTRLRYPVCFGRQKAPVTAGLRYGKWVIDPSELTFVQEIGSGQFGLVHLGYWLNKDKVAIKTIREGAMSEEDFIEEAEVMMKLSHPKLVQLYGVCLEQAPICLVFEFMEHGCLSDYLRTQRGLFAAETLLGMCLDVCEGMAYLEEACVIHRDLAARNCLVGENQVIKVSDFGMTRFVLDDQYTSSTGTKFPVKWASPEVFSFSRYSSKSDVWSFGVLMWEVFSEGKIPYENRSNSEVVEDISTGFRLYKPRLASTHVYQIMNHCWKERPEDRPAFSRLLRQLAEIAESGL

Mitogen-activated protein kinase kinase kinase 11, sequence (Q16584 whole entry): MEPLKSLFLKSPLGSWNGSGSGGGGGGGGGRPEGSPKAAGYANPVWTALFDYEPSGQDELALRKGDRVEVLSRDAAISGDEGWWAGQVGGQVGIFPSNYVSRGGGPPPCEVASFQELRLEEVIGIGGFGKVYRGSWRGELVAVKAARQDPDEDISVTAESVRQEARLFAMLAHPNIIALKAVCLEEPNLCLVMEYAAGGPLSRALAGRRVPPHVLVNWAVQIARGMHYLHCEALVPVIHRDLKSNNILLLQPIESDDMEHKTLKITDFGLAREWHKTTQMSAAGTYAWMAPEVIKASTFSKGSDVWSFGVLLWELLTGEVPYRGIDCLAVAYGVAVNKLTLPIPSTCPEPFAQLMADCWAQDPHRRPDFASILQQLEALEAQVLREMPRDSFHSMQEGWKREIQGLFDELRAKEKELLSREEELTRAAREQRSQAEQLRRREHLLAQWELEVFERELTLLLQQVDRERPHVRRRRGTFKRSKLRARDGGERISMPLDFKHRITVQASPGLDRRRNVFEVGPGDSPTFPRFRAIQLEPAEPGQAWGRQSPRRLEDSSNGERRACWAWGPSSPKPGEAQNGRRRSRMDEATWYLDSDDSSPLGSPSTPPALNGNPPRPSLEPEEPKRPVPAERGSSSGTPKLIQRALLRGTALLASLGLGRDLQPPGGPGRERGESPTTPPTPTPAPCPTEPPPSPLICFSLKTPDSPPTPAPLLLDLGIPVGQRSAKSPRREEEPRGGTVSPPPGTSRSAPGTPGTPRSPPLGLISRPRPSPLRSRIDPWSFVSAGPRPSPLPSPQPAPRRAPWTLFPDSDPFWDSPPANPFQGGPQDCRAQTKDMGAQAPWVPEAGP
Serine/threonine-protein kinase B-raf, sequence (P15056 whole entry): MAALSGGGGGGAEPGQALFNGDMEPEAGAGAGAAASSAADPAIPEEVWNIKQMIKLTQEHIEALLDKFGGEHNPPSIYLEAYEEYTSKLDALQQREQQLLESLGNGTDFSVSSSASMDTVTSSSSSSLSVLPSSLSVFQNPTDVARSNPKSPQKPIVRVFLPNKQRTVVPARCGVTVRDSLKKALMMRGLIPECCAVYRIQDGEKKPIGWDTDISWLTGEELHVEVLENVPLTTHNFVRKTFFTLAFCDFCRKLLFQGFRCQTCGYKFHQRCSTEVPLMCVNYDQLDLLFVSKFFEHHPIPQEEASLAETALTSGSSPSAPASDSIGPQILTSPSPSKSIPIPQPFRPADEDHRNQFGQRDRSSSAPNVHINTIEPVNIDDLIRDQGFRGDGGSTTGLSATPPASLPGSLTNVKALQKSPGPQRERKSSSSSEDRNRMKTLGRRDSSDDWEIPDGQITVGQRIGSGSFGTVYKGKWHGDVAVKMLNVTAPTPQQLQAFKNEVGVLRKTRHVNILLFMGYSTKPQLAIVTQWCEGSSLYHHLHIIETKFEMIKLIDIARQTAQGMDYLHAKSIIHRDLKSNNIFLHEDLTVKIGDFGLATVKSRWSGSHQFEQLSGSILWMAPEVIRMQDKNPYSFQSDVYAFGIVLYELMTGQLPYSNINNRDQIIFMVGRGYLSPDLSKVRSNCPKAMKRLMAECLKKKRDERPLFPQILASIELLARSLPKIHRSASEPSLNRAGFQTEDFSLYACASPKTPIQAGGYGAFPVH
Proto-oncogene tyrosine-protein kinase LCK, sequence (P06240 whole entry): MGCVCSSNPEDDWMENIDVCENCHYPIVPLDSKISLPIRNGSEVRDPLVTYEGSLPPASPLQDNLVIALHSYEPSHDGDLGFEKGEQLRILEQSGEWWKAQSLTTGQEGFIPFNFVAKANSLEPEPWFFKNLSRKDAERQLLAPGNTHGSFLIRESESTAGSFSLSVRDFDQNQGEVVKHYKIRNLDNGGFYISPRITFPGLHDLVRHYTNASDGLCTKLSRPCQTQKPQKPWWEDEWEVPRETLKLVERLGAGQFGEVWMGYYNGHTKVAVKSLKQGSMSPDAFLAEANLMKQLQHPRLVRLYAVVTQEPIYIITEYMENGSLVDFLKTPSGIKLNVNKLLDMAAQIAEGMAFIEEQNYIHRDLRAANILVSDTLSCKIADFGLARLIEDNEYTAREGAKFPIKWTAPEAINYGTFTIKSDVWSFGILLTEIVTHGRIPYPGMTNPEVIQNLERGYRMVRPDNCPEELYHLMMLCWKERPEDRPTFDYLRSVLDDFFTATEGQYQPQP

For the molecule `Nc1nc(-c2ccccn2)c(-c2ccnc3ncccc23)s1`, the pIC50 was 5.10 on TGF-beta receptor type-1 [1] and less than 5.00 at TGF-beta receptor type-1 [2].
On to `Cc1ccnc2ccc(-c3sc(N)nc3-c3ccccn3)nc12`, for which the negative-log IC50 (pIC50) against TGF-beta receptor type-1 [2] is 6.66; at TGF-beta receptor type-1 [3], 7.52.
For the molecule `Nc1nc(-c2cc(Cl)ccn2)c(-c2ccnc3ccccc23)s1`, the pIC50 at TGF-beta receptor type-1 [4] was 5.99; at TGF-beta receptor type-1 [2], less than 5.00.
For `c1ccc(-c2n[nH]cc2-c2ccc3ncccc3n2)nc1`, the pIC50 against TGF-beta receptor type-1 [2] is 7.30; on TGF-beta receptor type-1 [5] it was 7.72; at TGF-beta receptor type-1 [6], 7.52. At MAP kinase p38 [7], this molecule returned an IC50 of more than 16 µM.
In the case of `Nc1nc(-c2ccccc2F)c(-c2ccnc3ccccc23)s1`, the figures for the pIC50 against TGF-beta receptor type-1 [2] and on TGF-beta receptor type-1 [8] were 5.18 and 5.90, respectively.
`COc1ccccc1-c1nc(N)sc1-c1ccnc2ccccc12`: the pIC50 on TGF-beta receptor type-1 [9] and at TGF-beta receptor type-1 [2] was less than 5.00 throughout.
On to `Nc1nc(-c2ccccn2)c(-c2ccc3ccccc3n2)s1`, for which the figures for the pIC50 against TGF-beta receptor type-1 [2] and on TGF-beta receptor type-1 [10] were less than 5.00 and 5.45, respectively.
Consider `Cc1ccc(-c2nc(N)sc2-c2ccnc3ccccc23)nc1`, for which the negative-log IC50 (pIC50) on TGF-beta receptor type-1 [9] and on TGF-beta receptor type-1 [2] was less than 5.00 each time.
As for `Nc1nc(-c2cccnc2)c(-c2ccnc3ccccc23)s1`, the pIC50 against TGF-beta receptor type-1 [2] is less than 5.00; on TGF-beta receptor type-1 [11], 5.40.
For the molecule `Cc1cccc(-c2nc(N)sc2-c2ccc3ncccc3n2)n1`, the half-maximal inhibitory concentration (IC50) at MAP kinase p38 [7] was more than 16 µM.
As for `CCOc1ccc2nc(-c3sc(N)nc3-c3ccccn3)ccc2n1`, the pIC50 at TGF-beta receptor type-1 [9] and against TGF-beta receptor type-1 [2] was less than 5.00 each time.
Regarding `Nc1nc(-c2nccs2)c(-c2ccnc3ccccc23)s1`, the negative logarithm of the IC50 (pIC50) at TGF-beta receptor type-1 [2] is 5.18; on TGF-beta receptor type-1 [12], 5.93.
As to `Nc1nc(-c2ccccn2)c(-c2cccc3ccccc23)s1`, the negative logarithm of the IC50 (pIC50) on TGF-beta receptor type-1 [2] is less than 5.00; at TGF-beta receptor type-1 [13], 4.96.
`Cc1ccc2nccc(-c3sc(N)nc3-c3ccccn3)c2n1`: the pIC50 against TGF-beta receptor type-1 [14] was 6.42; on TGF-beta receptor type-1 [2], 6.59.
Consider `Nc1nc(-c2ccc(Cl)cn2)c(-c2ccnc3ccccc23)s1`, for which the negative logarithm of the IC50 (pIC50) on TGF-beta receptor type-1 [15] was 5.75; on TGF-beta receptor type-1 [2], less than 5.00.
In the case of `Nc1nc(-c2ccccn2)c(-c2ccc3ncccc3n2)s1` [GW693481X], the pIC50 is 6.92 against TGF-beta receptor type-1 [2], 7.40 on TGF-beta receptor type-1 [16] and 7.70 on TGF-beta receptor type-1 [5]. Besides, the IC50 on MAP kinase p38 [7] was more than 16 µM.
On to `Nc1nc(-c2cccc(Cl)c2)c(-c2ccc3ncccc3n2)s1` [GW780159X], for which the negative logarithm of the IC50 (pIC50) against TGF-beta receptor type-1 [2] is 8.00; at TGF-beta receptor type-1 [5], 8.00; at MAP kinase p38 [17], 6.44; against TGF-beta receptor type-1 [18], 7.70.
As to `Nc1nc(-c2ccc(F)cc2)c(-c2ccc3ncccc3n2)s1` [GW785804X], the pIC50 was 7.40 against TGF-beta receptor type-1 [19], 7.52 against TGF-beta receptor type-1 [2], 6.31 on MAP kinase p38 [20] and 8.00 at TGF-beta receptor type-1 [5].
For the molecule `Cc1cccc(-c2n[nH]cc2-c2ccc3ncccc3n2)n1` [GW786460X], the pIC50 in experiment [21], in experiment [22], in [23], in experiment [24], in [25] and in experiment [26] was less than 4.80 throughout. In experiment [27], this molecule had a pIC50 of less than 4.80.
